One compound from ChEMBL document CHEMBL1275331, “Discovery of a novel 5-HT(3) antagonist/5-HT(1A) agonist 3-amino-5,6,7,8-tetrahydro-2-{4-[4-(quinolin-2-yl)piperazin-1-yl]butyl}quinazolin-4(3H)-one (TZB-30878) as an orally bioavailable agent for irritable bowel syndrome” (J Med Chem, 2010) can be followed below.

Where only a bound is given, the exact number is not on record here.

Data set [1] concerns the target 5-hydroxytryptamine receptor 5A (Homo sapiens, UniProt P47898). The experiment in a line: Displacement of [3H]LSD from human recombinant 5HT5A receptor. Background: Loss of bound radioactivity is the signal in a displacement assay; it reports binding, not function.
In data set [2] the target is Neuromedin-K receptor (Homo sapiens, UniProt P29371). The data set can be described thus: Displacement of [3H]SR142801 from human recombinant NK3 receptor.
Data set [3] deals with D(1A) dopamine receptor (Homo sapiens, UniProt P21728). The experiment in a line: Displacement of [3H]SCH23390 from human recombinant dopamine D1 receptor.
Data set [4] concerns the target T1, 5-hydroxytryptamine receptor 1A (Homo sapiens, UniProt P08908).
T1 sequence (P08908 whole entry): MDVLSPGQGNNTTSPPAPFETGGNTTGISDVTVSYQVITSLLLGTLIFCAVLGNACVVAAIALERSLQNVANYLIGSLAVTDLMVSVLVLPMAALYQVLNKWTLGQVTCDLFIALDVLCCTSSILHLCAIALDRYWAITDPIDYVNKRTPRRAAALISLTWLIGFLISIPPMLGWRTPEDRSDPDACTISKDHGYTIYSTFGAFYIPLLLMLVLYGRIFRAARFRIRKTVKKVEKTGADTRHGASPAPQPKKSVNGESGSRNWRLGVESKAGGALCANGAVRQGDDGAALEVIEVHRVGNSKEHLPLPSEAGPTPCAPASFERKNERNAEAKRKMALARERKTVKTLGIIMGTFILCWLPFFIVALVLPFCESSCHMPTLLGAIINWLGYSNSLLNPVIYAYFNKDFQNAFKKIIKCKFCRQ
The data set can be described thus: Binding affinity to human 5HT1A receptor. Put shortly:
(§1)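 CHO-cell membranes with human 5-HT1A were incubated with 0.25 nmol/L [3H]8-OH-DPAT (final) for 60 min at 27 °C. Buffer: 50 mM Tris-HCl, 10 mM MgSO4, 0.5 mM EDTA, 0.1% ascorbic acid, pH 7.4. Compound came from 270 μmol/L DMSO stock, diluted in buffer. Filtration was through GF/C presoaked in 0.3% polyethyleneimine, with two cold Tris washes. Run in duplicate or triplicate; percent inhibition of binding calculated.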

In data set [5] the target is T1, 5-hydroxytryptamine receptor 1A. The experiment in a line: Displacement of [3H]8-OH-DPAT from human 5HT1A receptor expressed in CHO cells by liquid scintillation counting. The class given is cell-based. In short, it runs like this: as §1
Data set [6] addresses 5-hydroxytryptamine receptor 4 (Cavia porcellus, UniProt O70528). The data set can be described thus: Inhibition of guinea pig 5HT4 receptor.
Data set [7] concerns the target T2, 5-hydroxytryptamine receptor 3A (Homo sapiens, UniProt P46098).
T2 sequence (P46098 whole entry): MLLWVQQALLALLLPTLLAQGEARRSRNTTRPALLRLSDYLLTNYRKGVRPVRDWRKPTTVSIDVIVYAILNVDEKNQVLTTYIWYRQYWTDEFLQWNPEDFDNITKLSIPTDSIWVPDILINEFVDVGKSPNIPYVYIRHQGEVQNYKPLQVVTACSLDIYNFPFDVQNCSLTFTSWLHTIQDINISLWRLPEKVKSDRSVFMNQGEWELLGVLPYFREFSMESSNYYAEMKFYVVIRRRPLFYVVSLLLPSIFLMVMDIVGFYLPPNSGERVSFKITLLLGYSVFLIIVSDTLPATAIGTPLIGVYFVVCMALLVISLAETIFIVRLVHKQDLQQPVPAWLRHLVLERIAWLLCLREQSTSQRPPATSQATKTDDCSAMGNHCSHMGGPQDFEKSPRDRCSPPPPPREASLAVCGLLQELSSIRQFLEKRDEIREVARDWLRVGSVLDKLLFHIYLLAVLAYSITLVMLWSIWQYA
The data set can be described thus: Displacement of [3H]BRL-43694 from human recombinant 5HT3 receptor.

Data set [8] can be described thus: Ratio of drug level in brain to blood in Sprague-Dawley rat at 3 mg/kg, po after 2 hrs. The class given is ADME, organism-based. Details: dose 3 mg/kg, route oral. Put shortly: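 Rats dosed 3 mg/kg orally; total compound levels measured in brain and blood at 2, 4 and 8 h, brain/blood ratio derived. Mean ± SD of three rats.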
Data set [9] has as its target Sodium-dependent noradrenaline transporter (Homo sapiens, UniProt P23975). The experiment in a line: Displacement of [3H]nisoxetine from human recombinant NET.
Data set [10] has as its target Histamine H1 receptor (Homo sapiens, UniProt P35367). The data set can be described thus: Displacement of [3H]pyrilamine from human recombinant histamine H1 receptor.
Data set [11] concerns the target T1, 5-hydroxytryptamine receptor 1A. The data set can be described thus: Agonist activity at human cloned 5HT1A receptor expressed in CHO cells assessed as stimulation of [35S]GTPgammaS binding after 30 mins by liquid scintillation counting. In kind it is functional, cell-based. Put shortly: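 Membranes from CHO cells expressing human 5-HT1A were diluted in 20 mM HEPES/3 mM MgCl2/120 mM NaCl, pH 7.4. They were preincubated with 20 μM GDP and test drug for 20 min at 30 °C, then held on ice for 15 min. [35S]GTPγS (100 pM) was added for 30 min at 30 °C. Samples were filtered, washed with cold HEPES/MgCl2 buffer, and bound radioactivity counted; EC50 and Emax reported.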
(In general: Binding of GTPγS marks nucleotide exchange on a G protein.)

For data set [12], the target named is 5-hydroxytryptamine receptor 1B (Rattus norvegicus, UniProt P28564). The experiment in a line: Displacement of [125I]CYP from rat cerebral cortex 5HT1B receptor in presence of 30 uM propranolol. The class given is tissue-based.
For data set [13], the target named is Beta-1 adrenergic receptor (Homo sapiens, UniProt P08588). The experiment in a line: Displacement of [3H](-)CGP12177 from human recombinant beta-1 adrenergic receptor.
Data set [14] deals with Substance-K receptor (Homo sapiens, UniProt P21452). The data set can be described thus: Displacement of [125I]NKA from human recombinant NK2 receptor.
The target of data set [15] is Neuropeptide Y receptor type 2 (Homo sapiens, UniProt P49146). The experiment in a line: Displacement of [125I]peptide YY from NPY2 receptor in human KAN-TS cells. In kind it is cell-based.
Data set [16] addresses Adenosine receptor A2a (Homo sapiens, UniProt P29274). The data set can be described thus: Displacement of [3H]CGS21680 from human recombinant adenosine A2A receptor.
Data set [17] has as its system Rattus norvegicus. The experiment in a line: Effect on 5HT1A receptor-mediated hypothermic effect in rat assessed as change in rectal temperature at 10 mg/kg, iv after 30 mins. In kind it is functional, organism-based. Also noted: dose 10 mg/kg. Put shortly: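 Rats were conditioned over 2 weeks and acclimated to the cage for 1 h before dosing (vehicle: saline with diluted HCl). Rectal temperature was recorded with a thermistor probe inserted 3 cm, before and 30 min after administration. The change in temperature was reported.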

The target in data set [18] is T2, 5-hydroxytryptamine receptor 3A. The data set can be described thus: Displacement of [3H]BRL-43694 from human 5HT3 receptor expressed in HEK293 cells by liquid scintillation counting. The class given is cell-based. In short, it runs like this: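 HEK-293 membranes expressing human 5-HT3 were incubated with 0.5 nmol/L [3H]BRL-43694 (final) for 60 min at 25 °C. Buffer: 50 mM Tris-HCl, 5 mM MgCl2, 1 mM EDTA, pH 7.5. Compound came from 270 μmol/L DMSO stock, diluted in buffer. Filtration was through GF/B presoaked in 0.5% polyethyleneimine, with two cold Tris washes. Run in duplicate or triplicate; percent inhibition calculated.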

For orientation: IC50 means the point on the concentration scale where inhibition reaches its midpoint. What is called Ki is the dissociation constant of the complex between target and ligand, obtained from inhibition or displacement. Read a low Ki as tighter binding. The Kp is tissue or fluid exposure divided by exposure in the circulation. The term EC50 denotes the concentration needed to bring the measured effect to its halfway point.

5-hydroxytryptamine receptor 5A, sequence (P47898 whole entry): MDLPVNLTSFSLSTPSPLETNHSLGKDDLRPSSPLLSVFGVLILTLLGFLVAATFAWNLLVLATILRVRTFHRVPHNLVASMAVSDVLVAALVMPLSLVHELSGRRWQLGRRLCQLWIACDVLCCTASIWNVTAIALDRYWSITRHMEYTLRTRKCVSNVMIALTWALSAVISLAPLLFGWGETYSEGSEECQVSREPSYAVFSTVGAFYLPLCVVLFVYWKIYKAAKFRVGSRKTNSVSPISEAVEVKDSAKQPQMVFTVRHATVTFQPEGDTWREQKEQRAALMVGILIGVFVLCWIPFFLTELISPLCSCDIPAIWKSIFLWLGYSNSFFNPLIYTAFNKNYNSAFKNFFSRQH
Neuromedin-K receptor, sequence (P29371 whole entry): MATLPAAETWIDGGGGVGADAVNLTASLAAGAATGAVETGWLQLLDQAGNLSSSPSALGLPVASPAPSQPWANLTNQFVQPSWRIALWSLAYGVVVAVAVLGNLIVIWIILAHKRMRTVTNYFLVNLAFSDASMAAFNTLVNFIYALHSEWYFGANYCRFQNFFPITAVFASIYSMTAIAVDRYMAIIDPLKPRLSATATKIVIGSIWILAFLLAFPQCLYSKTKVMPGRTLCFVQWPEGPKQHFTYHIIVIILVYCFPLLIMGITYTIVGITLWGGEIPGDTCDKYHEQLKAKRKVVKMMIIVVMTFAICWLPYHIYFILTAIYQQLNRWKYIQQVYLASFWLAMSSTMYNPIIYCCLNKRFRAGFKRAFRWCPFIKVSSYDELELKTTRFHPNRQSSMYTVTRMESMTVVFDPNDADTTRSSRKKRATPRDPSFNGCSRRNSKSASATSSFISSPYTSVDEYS
5-hydroxytryptamine receptor 1B, sequence (P28564 whole entry): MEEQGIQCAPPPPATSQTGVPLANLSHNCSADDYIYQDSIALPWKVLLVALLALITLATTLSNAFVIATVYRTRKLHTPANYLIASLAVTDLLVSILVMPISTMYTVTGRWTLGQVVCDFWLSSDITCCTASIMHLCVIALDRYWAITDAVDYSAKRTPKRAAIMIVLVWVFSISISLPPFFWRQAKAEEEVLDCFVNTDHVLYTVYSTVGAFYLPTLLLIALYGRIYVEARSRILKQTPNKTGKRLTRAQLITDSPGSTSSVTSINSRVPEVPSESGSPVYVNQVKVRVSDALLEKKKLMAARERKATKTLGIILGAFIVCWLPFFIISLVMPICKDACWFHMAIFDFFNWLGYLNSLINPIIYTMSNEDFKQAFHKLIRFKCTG
Neuropeptide Y receptor type 2, sequence (P49146 whole entry): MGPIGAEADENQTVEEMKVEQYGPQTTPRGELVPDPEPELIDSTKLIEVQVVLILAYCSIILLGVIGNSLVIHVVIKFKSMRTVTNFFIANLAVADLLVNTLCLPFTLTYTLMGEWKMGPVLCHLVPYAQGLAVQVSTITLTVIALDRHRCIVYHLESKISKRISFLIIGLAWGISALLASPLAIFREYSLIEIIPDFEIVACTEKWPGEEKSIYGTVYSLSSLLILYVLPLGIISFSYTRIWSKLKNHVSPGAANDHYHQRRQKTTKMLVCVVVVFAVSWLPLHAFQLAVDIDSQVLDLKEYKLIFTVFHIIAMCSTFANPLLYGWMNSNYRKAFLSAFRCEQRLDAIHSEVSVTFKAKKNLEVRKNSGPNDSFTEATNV
D(1A) dopamine receptor, sequence (P21728 whole entry): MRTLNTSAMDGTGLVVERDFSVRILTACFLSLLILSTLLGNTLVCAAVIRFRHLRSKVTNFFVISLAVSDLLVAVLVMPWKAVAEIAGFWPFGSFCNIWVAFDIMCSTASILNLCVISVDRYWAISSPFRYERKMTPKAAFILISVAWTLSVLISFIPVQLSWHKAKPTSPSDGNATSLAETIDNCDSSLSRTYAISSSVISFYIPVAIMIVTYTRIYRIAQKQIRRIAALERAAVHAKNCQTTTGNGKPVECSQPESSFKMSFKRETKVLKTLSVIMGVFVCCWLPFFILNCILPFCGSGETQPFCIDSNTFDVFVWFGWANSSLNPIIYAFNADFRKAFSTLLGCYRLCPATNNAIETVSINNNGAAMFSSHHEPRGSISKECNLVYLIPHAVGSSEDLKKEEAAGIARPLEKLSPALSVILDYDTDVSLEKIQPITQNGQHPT
Histamine H1 receptor, sequence (P35367 whole entry): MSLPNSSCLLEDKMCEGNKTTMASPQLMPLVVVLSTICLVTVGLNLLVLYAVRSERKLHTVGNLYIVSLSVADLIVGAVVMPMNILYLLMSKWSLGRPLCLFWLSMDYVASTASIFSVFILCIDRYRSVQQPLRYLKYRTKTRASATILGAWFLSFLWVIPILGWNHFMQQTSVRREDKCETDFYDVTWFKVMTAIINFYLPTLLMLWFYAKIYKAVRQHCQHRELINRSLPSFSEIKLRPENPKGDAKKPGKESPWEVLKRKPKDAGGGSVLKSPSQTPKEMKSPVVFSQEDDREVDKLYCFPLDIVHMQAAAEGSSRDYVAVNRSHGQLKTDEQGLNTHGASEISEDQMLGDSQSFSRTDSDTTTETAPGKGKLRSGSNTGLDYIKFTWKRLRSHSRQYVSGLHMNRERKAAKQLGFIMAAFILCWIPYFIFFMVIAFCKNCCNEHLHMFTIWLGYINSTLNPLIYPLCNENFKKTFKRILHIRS
Substance-K receptor, sequence (P21452 whole entry): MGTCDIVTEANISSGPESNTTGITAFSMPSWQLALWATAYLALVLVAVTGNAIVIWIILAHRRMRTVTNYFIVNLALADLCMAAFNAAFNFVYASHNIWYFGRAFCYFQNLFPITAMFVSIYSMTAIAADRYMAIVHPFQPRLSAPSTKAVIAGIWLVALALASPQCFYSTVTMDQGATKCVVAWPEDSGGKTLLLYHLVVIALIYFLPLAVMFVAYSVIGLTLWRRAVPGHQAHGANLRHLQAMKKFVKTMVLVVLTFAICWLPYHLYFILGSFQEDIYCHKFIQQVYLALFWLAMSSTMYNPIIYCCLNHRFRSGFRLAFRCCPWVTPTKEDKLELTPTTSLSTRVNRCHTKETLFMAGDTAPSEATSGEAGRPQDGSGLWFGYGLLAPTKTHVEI
Sodium-dependent noradrenaline transporter, sequence (P23975 whole entry): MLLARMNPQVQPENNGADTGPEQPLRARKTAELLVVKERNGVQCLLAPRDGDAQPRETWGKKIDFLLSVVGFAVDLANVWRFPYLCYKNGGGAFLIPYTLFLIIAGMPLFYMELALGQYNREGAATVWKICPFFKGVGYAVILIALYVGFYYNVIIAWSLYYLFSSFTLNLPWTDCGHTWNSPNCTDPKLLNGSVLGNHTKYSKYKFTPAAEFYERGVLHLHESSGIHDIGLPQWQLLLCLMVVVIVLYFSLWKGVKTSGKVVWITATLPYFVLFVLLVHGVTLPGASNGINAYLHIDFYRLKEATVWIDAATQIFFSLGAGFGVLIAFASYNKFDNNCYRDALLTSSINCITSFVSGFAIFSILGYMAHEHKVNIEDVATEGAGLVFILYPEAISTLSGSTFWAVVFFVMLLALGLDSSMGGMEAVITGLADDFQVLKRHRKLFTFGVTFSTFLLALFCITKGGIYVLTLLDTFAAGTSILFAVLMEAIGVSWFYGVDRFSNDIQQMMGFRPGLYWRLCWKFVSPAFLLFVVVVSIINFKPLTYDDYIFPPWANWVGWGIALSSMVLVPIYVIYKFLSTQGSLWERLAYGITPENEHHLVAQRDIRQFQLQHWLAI
Beta-1 adrenergic receptor, sequence (P08588 whole entry): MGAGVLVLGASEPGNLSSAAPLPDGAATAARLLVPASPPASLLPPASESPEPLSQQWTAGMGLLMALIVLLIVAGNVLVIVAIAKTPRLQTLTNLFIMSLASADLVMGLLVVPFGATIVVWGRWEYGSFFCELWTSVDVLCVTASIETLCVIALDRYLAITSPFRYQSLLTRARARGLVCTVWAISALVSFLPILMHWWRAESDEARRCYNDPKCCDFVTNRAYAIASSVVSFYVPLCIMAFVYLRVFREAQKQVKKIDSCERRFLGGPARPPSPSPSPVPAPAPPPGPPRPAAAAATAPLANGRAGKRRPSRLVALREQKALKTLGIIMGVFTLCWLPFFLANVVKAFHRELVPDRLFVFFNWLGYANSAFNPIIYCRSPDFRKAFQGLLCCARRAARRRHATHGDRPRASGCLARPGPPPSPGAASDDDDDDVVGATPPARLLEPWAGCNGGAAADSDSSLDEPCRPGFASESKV
Adenosine receptor A2a, sequence (P29274 whole entry): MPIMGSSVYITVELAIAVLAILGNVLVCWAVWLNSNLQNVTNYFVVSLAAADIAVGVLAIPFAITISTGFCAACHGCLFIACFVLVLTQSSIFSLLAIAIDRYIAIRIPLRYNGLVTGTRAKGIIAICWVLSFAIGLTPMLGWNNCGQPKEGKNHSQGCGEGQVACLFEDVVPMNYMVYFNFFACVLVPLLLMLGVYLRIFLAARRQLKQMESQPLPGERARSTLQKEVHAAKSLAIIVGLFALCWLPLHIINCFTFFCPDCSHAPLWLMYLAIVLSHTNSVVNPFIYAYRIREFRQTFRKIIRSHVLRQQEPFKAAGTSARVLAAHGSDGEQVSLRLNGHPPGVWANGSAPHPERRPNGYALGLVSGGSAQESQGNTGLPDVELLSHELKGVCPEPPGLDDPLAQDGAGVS
5-hydroxytryptamine receptor 4, sequence (O70528 whole entry): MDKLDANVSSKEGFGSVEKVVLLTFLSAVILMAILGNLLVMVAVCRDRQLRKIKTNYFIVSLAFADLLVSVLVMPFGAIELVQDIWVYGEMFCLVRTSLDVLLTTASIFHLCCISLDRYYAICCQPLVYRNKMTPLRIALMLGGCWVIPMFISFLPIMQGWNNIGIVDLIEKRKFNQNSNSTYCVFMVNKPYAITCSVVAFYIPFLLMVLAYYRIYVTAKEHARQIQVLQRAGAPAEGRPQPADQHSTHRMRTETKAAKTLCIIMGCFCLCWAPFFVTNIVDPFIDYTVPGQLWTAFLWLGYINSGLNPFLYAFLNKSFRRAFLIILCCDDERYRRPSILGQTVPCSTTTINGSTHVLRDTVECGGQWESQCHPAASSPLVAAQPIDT

With `Nn1c(CCCCN2CCN(c3ccc4ccccc4n3)CC2)nc2c(c1=O)CCCC2`, the IC50 in data set [1] is above 1000 nM; in data set [2] it was above 1000 nM; in [3], above 1000 nM; in data set [5], 1.4 nM; in data set [6] it was above 1000 nM; in data set [7], above 8.93 nM. Moreover, the IC50 in data set [9] is above 1000 nM; in [10], 1000 nM; in data set [12], above 1000 nM; in data set [13], above 1000 nM; in data set [14] it was above 1000 nM; in [15] it was above 1000 nM. Moreover, the results for the IC50 in data set [16] and in data set [18] were above 1000 nM and 8.9 nM, respectively. For the same compound, the Ki in [4] was found to be 0.701 nM. Also, the Kp at 2 h in data set [8] stood at 2.56. Besides, the EC50 in data set [11] came to 22.3 nM. Also, in [17], the deltaT was -1.4 °C.
